Experiment [1] relates to MT4. The experiment is described as follows: (§1) Anti-HIV activity was determined as dose required to protect 50% of the HIV-infected MT-4 cells against destruction. The class given is functional. Conditions: Homo sapiens, read-out: ED50 (the source's name). Summed up:
(§2)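 MT-4 cells infected with HIV at 10 CCID50 per well, incubated 5 days with a range of compound concentrations. Viable cells counted in a blood cell counting chamber after trypan blue staining.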

The subject of experiment [2] is MT4. The experiment is described as follows: Cytotoxicity was determined as the dose required to reduce the viability of uninfected MT-4 cells by 50%. Conditions: Homo sapiens, read-out: CD50 (the source's name). Format: functional. The method, boiled down: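 Mock-infected MT-4 cells incubated 5 days with a range of compound concentrations. Viable cells counted in a blood cell counting chamber after trypan blue staining.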

A short description of experiment [3]: Selectivity ratio CD50 to ED50. The class given is functional. Summed up:
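Ratio of CD50 to ED50. CD50 is from uninfected MT-4 cells and ED50 from MT-4 cells infected with HIV at 10 CCID50 per well. Both are read after 5 days with compound by trypan blue viable cell counting in a blood cell counting chamber.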

Experiment [4] concerns MT4. The experiment is described as §1. Format: functional, Homo sapiens. The following applies: read-out: ED50 (the source's name). The method, boiled down: as §2

In the case of `Nc1ncnc2c1ncn2[C@@H]1O[C@H](CO)C[C@H]1F`, the EC50 in the experiment on MT4 [1] is above 625 µM. In addition, the CC50 in the experiment with MT4 [2] was above 625 µM.

Take `Nc1ncnc2c1ncn2[C@H]1CC[C@@H](CO)O1`: the CC50 in the experiment with MT4 [2] came out at 889 µM. Further, the Ratio in experiment [3] worked out at 148. Further, in the experiment on MT4 [4] (Homo sapiens, MT4), the EC50 was 6.2 µM.

Take `Nc1ncnc2c1ncn2[C@H]1C[C@H](F)[C@@H](CO)O1` (stereo in doubt; 12) [listing 1 of 2 here]: the Ratio in experiment [3] stood at 11.1.

Take `Nc1ncnc2c1ncn2[C@H]1C=C[C@@H](CO)O1`: in the experiment on MT4 [2], the CC50 is 34 µM. The Ratio in experiment [3] is below 1.2. For the same compound, the EC50 in the experiment with MT4 [4] (Homo sapiens, MT4) was above 25 µM.

Consider `Nc1ncnc2c1ncn2[C@H]1C[C@H](F)[C@@H](CO)O1` (stereo in doubt; 12) [listing 2 of 2 here], for which the EC50 in the experiment on MT4 [4] is 50 µM.

Turning to `Nc1ncnc2c1ncn2[C@@H]1O[C@H](CO)C[C@@H]1F` [LODENOSINE], the CC50 in the experiment on MT4 [2] is above 625 µM. Further, in experiment [3], the Ratio was above 18. The EC50 with MT4 [4] (Homo sapiens, MT4) stood at 35 µM.

In the case of `[N-]=[N+]=N[C@@H]1C[C@@H](CO)O[C@H]1n1cnc2c(N)ncnc21`, the EC50 in the experiment with MT4 [1] was 215 µM. Moreover, the CC50 in the experiment on MT4 [2] was above 625 µM. The Ratio in experiment [3] is above 2.9.

With `Nc1ncnc2c1ncn2[C@H]1C[C@H](F)[C@@H](CO)O1` (stereo in doubt; 13) [listing 1 of 2 here], in the experiment with MT4 [2], the CC50 is above 625 µM. The EC50 with MT4 [4] turned out to be 221 µM.

On to `[N-]=[N+]=N[C@H]1C[C@@H](CO)O[C@H]1n1cnc2c(N)ncnc21`, for which the CC50 with MT4 [2] was found to be 625 µM. Further, the Ratio in experiment [3] turned out to be 11.4. The EC50 in the experiment with MT4 [4] (Homo sapiens, MT4) came to 55 µM.

With `Cc1cn([C@H]2C[C@H](N=[N+]=[N-])[C@@H](CO)O2)c(=O)[nH]c1=O` [ZIDOVUDINE], the CC50 in the experiment with MT4 [2] was found to be 4 µM. For the same compound, the Ratio in experiment [3] was 666. Also, the EC50 in the experiment on MT4 [4] (Homo sapiens, MT4) came out at 0.006 µM.

For the compound `Nc1ncnc2c1ncn2[C@H]1C[C@H](F)[C@@H](CO)O1` (stereo in doubt; 13) [listing 2 of 2 here], the Ratio in experiment [3] was above 2.8.

Values taken from ChEMBL document CHEMBL1123895, “Synthesis and anti-HIV activity of various 2'- and 3'-substituted 2',3'-dideoxyadenosines: a structure-activity analysis” (1987).
